Bioassay records: PubChem, Broad Institute
The sample as a whole holds a higher share of hits than the screen did.
IDH1 mut inh: inhibitors of IDH1 R132H reductase, primary screen, biochemical, plate reader, single point; inhibition, % at 10 µM; AID 624101, 2012; 70,000 tested, 0.18% active; diaphorase/resazurin fluorescence, 60 min; Isocitrate dehydrogenase [NADP] cytoplasmic (Homo sapiens), O75874; in the data active = inhibition above about 34%; inconclusive = no clear call, values can overlap the other calls; inactive = below about 11%;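 also: 0% = DMSO and 100% = no enzyme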
T cruzi growth-1: T. cruzi intracellular proliferation inhibitors, primary screen, cell-based, beta-gal Tulahuen parasites, NIH3T3 host, luminescence; T. cruzi beta-gal in NIH3T3, GalScreen luminescence, 90 h; inhibition, % at 8.34 µM; 77,000 tested, 5.9% active; AID 624255, 2012;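 active = mean inhibition above about 93%, with at least 55% of replicates each passing it, limit read from the data, passing the limit was not always enough; inconclusive = only one of those two conditions holds; inactive = neither condition holds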
KDM4C inh: inhibitors of GASC-1 (KDM4C) histone demethylase, primary screen, biochemical, single concentration HTS; Lysine-specific demethylase 4C (Homo sapiens), Q9H3R0; GST-KDM4C 2-372, H3K9me3 peptide, LANCE TR-FRET; inhibition, % at 12.5 µM; 96,000 tested, 0.15% active;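 active = mean replicate inhibition above about 25%, with at least 55% of replicates also reaching it, limit read from the data, passing the limit was not always enough; inconclusive = only one of those two conditions met; inactive = neither condition met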
Target sequence (Q9H3R0 2-372 limits assumed): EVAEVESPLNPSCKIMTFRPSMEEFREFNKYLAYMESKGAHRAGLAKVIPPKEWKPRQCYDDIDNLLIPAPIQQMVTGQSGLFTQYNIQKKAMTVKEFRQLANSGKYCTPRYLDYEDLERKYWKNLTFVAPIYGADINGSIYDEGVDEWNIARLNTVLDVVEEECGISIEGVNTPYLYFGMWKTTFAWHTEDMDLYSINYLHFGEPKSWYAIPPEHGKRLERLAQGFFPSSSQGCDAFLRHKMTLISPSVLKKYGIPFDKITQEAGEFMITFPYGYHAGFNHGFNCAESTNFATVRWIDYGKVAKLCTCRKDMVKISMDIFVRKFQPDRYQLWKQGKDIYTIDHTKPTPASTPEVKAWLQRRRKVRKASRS
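System: N-terminal GST-fused human GASC-1 (KDM4C) fragment, residues 2-372; amount: enzyme final amount 10 nM; incubation: reaction 30 min RT, detection step 1 h RT; medium: HEPES buffer, pH 7.5, plus ascorbate; technique: LANCE TR-FRET, Eu antibody, ULight-streptavidin, EDTA, ex 340 nm, em 618/671 nm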
T cruzi growth-2: T. cruzi intracellular proliferation inhibitors, confirmation, cell-based, NIH3T3 host, beta-gal parasite, luminescence, cherry-pick; 5,600 tested, 72% active; inhibition, % at 8.35 µM; T. cruzi beta-gal in NIH3T3, GalScreen luminescence, 90 h; shares compounds with T cruzi growth-1;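 active = mean replicate inhibition above about 95% and at least 55% of replicates individually reaching it, limit read from the data; inconclusive = only one of the two criteria is met; inactive = neither criterion is met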
T cruzi growth-3: inhibitors of intracellular T. cruzi replication, confirmation, NIH3T3 host cells, beta-gal parasites, cherry-pick, set 2; shares compounds with T cruzi growth-1; T. cruzi beta-gal in NIH3T3, GalScreen luminescence, 90 h; inhibition, % at 2.09 µM; 5,600 tested, 21% active; AID 651740, 2012;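 active = mean inhibition above about 95%, with at least 55% of replicates also reaching it, limit read from the data; inconclusive = meets just one of the two conditions; inactive = meets neither condition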;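 also: plate controls were neutral control median for no effect and positive control median for full effect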
3T3 cytotox: cytotoxicity in mouse NIH/3T3 fibroblasts, confirmation, cytotoxicity control for T. cruzi proliferation inhibitor project, cell-based, cherry-pick, single point; shares compounds with T cruzi growth-1; cytotoxicity (signal decrease), % at 8.35 µM; NIH/3T3 viability, CellTiter-Glo ATP luminescence, 90 h; 5,600 tested, 14% active;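 active = mean signal decrease across replicates above about 35% based on untreated-well scatter, with enough replicates individually passing, limit read from the data; inconclusive = no rule stated though some were filed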;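 also: 0% = median of neutral control wells and 100% = median of positive control wells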
NIH3T3 tox 2: NIH/3T3 fibroblast cytotoxicity, confirmation, cytotoxicity control, cell-based, cherry-pick, single point, set 2; shares compounds with T cruzi growth-1; NIH/3T3 viability, CellTiter-Glo ATP luminescence, 90 h; inhibition, % at 24.9 µM; 5,600 tested, 56% active;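 active = mean loss of cell viability signal at or above a set limit, and enough replicates individually reaching it; inconclusive = meets only the mean limit or only the replicate share; inactive = meets neither condition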;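 also: 0% = median of neutral control wells and 100% = median of positive control wells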
* hit, by the source's call; u = inconclusive; x = no result given.

SMILES	IDH1 mut inh	T cruzi growth-1	KDM4C inh	T cruzi growth-2	T cruzi growth-3	3T3 cytotox	NIH3T3 tox 2
CCOc1cc(C2c3c(oc4ccc(F)cc4c3=O)C(=O)N2CCc2ccc(OC)cc2)ccc1O (stereo not given)	-0.2	x	x	x	x	x	x
CO[C@H](CN(C)S(=O)(=O)c1cccc(Cl)c1)[C@H](C)CN([C@@H](C)CO)S(=O)(=O)c1ccc(Cl)cc1	-0.3	86.1	-3.2	x	x	x	x
C[C@H](CO)N1C[C@H](C)[C@@H](CN(C)C(=O)Cc2ccccn2)Oc2cc(C#Cc3ccccc3)ccc2S1(=O)=O	1.7	68.1	3.5	x	x	x	x
Cc1sc(NC(=O)c2cc(-c3cccnc3)nc3ccccc23)c(C(=O)NC2CCCCC2)c1C	0.1	x	x	x	x	x	x
COc1cc(/C=N/NC(=O)c2ccccc2O)cc(OC)c1OC	0.4	x	x	x	x	x	x
O=C(c1cccc(F)c1)N1CC[C@@H]2[C@H]1c1cc(C#Cc3ccc(F)cc3)ccc1N[C@@H]2CO	x	114.3*	-2.4	107.7*	91.0	-2.1	79.1*
CCc1csc(N2[C@H](CO)[C@@H](c3ccc(C4=CCCC4)cc3)[C@@H]2C#N)n1	x	92.3	-2.1	x	x	x	x
Cc1ccc(S(=O)(=O)Nc2ccc3c(c2)C(=O)N([C@H](C)CO)C[C@H](C)[C@@H](CN(C)C(=O)Cc2ccccc2)OCCCC[C@H](C)O3)cc1	x	68.1	0.4	x	x	x	x
O=C(O)CN(CC(=O)O)S(=O)(=O)c1ccc(Cl)cc1	-0.2	x	x	x	x	x	x
CC(C)CC#Cc1ccc2c(c1)O[C@@H](CN(C)CC1CCOCC1)[C@@H](C)CN([C@H](C)CO)S2(=O)=O	x	118.3*	-2.2	108.5*	90.9	16.2	104.1*
CCCC#Cc1ccc([C@H]2[C@H](C#N)N(S(=O)(=O)c3cccc(F)c3)[C@H]2CO)cc1	x	98.0*	-0.1	103.4*	104.8*	7.0	58.6*
C[C@H]1CCCCO[C@@H](CN(C)C(=O)Nc2cccc3ccccc23)[C@@H](C)CN([C@@H](C)CO)C(=O)c2cc(NC(=O)Cc3ccccc3)ccc2O1	2.8	102.0*	-0.3	115.0*	63.1	7.5	8.7
COc1ccc(-c2ccc(C#N)c(SCC(=O)Nc3cc(OC)c(OC)c(OC)c3)n2)cc1	0.3	x	x	x	x	x	x
CCC(=O)N1CC[C@H]2[C@@H]1c1cc(C#Cc3ccccc3OC)ccc1N(C)[C@H]2CO	x	98.8*	-0.1	110.1*	76.5	22.4	-6.6
N#Cc1cccc(-c2ccc([C@@H]3[C@@H](CO)N4CCCCN(C(=O)Nc5ccccc5)C[C@H]34)cc2)c1	x	54.6	-1.3	x	x	x	x
N#C[C@H]1[C@@H](c2ccc(C#CC3CCCC3)cc2)[C@@H](CO)N1S(=O)(=O)c1ccccc1	-0.3	90.7	-1.5	x	x	x	x
O=C(C1CCCC1)N1CCCCN2[C@H](CO)[C@@H](c3ccc(C#CC4CC4)cc3)[C@@H]2C1	x	113.5*	x	99.1*	74.0	19.4	17.3
Cc1ccc(S(=O)(=O)N2C[C@H](O)COC[C@H]3O[C@H](CC(=O)NCc4ccc(Cl)c(Cl)c4)CC[C@@H]32)cc1	x	89.8	-0.3	x	x	x	x
C[C@H](CO)N1C[C@H](C)[C@H](CN(C)Cc2ccc(F)cc2)Oc2cc(C#CC(C)(C)O)ccc2S1(=O)=O	-3.0	x	0.9	x	x	x	x
CC(C)C#Cc1ccc2c(c1)O[C@@H](CN(C)Cc1ccncc1)[C@@H](C)CN([C@H](C)CO)S2(=O)=O	-0.7	106.6*	-1.7	93.6	85.3	16.5	u
CC(C)(C)c1cc(C(C)(C)C)n(-c2ccc(-n3cccc3)cc2)n1	0.2	x	x	x	x	x	x
C[C@H](CO)N1C[C@H](C)[C@@H](CN(C)C(=O)Nc2ccc(C(F)(F)F)cc2)Oc2c(NC(=O)c3nc4ccccc4s3)cccc2C1=O	1.4	91.5*	0.1	87.6	69.8	31.7	64.0*
c1cc(-c2nn[nH]n2)ccc1OCc1nn[nH]n1	0.5	x	x	x	x	x	x
CCn1c(SCC(=O)Nc2ccc(Cl)cc2Cl)nnc1-c1ccccc1	-1.1	x	x	x	x	x	x
COc1ccccc1-c1ccc([C@@H]2[C@@H](C#N)N(C(=O)C3CCC3)[C@H]2CO)cc1	x	48.5	-0.1	x	x	x	x
C[C@H](CO)N1C[C@H](C)[C@H](CN(C)C(=O)Nc2ccccc2)Oc2ncc(C#Cc3ccc(C(F)(F)F)cc3)cc2C1=O	0.2	116.8*	x	107.7*	u	16.5	105.1*
